# Test results as given in ChEMBL document CHEMBL1130042, “Structure-activity relationships of N2-aryl-3-(isoxazolylsulfamoyl)-2-thiophenecarboxamides as selective endothelin receptor-A antagonists” (J Med Chem, 1997).
# Tested on: not listed separately
# Test: Compound at dose 60 mg/kg was administered to rats and Serum half life was determined; range = 2.5-3 h
# Type: ADME, organism-based
# Design: dose 60 mg/kg
# Settings: rat
row,half-life,Compound
1,3 h,CC(=O)c1cc2c(cc1NC(=O)c1sccc1S(=O)(=O)Nc1onc(C)c1Cl)OCO2

# Biological target: T1, Endothelin receptor type B (Homo sapiens, UniProt P24530)
# T1 sequence (P24530 whole entry): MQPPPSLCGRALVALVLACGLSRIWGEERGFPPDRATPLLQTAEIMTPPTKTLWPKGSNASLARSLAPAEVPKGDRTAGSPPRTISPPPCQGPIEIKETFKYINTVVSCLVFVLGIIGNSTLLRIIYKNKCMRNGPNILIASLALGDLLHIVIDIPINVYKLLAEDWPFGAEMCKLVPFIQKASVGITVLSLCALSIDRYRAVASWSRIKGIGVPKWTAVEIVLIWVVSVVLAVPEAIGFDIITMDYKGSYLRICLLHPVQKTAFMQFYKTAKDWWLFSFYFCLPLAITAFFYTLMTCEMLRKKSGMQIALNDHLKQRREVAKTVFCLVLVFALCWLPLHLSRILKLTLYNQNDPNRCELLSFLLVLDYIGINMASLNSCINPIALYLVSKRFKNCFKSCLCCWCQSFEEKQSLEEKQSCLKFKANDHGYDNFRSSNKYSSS
# Test: In vitro inhibition of endothelin binding to human Endothelin B receptor using [125I]-labeled ET-1 competition assay
# Settings: not given
# Procedure, shortened: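 Membranes (0.75 mg/tube) from COS 7 cells transfected with human ETB. Buffer 30 mM HEPES pH 7.4, 150 mM NaCl, 5 mM MgCl2, 0.05% bacitracin, final 0.25% DMSO. Tracer 4 pM [125I]ET-1, nonspecific binding with 100 nM ET-1. Incubated 16–18 h at 24 °C, bound radioactivity gamma-counted. Run in triplicate.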
row,Compound,IC50
1,Cc1noc(NS(=O)(=O)c2ccsc2C(=O)Nc2cc3c(cc2C#N)OCO3)c1Cl,40.4 µM
2,Cc1noc(NS(=O)(=O)c2ccsc2C(=O)Nc2ccc3c(c2)OCO3)c1Br,10.1 µM
3,CC(=O)c1cc2c(cc1NC(=O)c1sccc1S(=O)(=O)Nc1onc(C)c1Cl)OCO2,32.6 µM
4,COc1cccc(NC(=O)c2sccc2S(=O)(=O)Nc2onc(C)c2Br)c1,63.1 µM
5,COc1ccccc1NC(=O)c1sccc1S(=O)(=O)Nc1onc(C)c1Br,61.7 µM
6,CC(=O)c1cc2c(cc1NC(=O)c1sccc1S(=O)(=O)Nc1onc(C)c1C)OCO2,> 100 µM
7,COC(=O)c1cc(OC)c(OC)cc1NC(=O)c1sccc1S(=O)(=O)Nc1onc(C)c1Cl,> 100 µM
8,COc1cc(NC(=O)c2sccc2S(=O)(=O)Nc2onc(C)c2Cl)c(C(=O)O)cc1OC,> 100 µM
9,CC(=O)OCCOc1cc2c(cc1NC(=O)c1sccc1S(=O)(=O)Nc1onc(C)c1Cl)OCO2,15.8 µM
10,COc1cc(C#N)c(NC(=O)c2sccc2S(=O)(=O)Nc2onc(C)c2Cl)cc1OC,12.2 µM
11,Cc1nnc(NC(=O)c2sccc2S(=O)(=O)Nc2onc(C)c2Cl)s1,> 100 µM
12,Cc1noc(NS(=O)(=O)c2ccsc2C(N)=O)c1Br,> 100 µM
13,COc1cc(NC(=O)c2sccc2S(=O)(=O)Nc2onc(C)c2Cl)c(C(N)=O)cc1OC,61 µM
14,Cc1cc2c(cc1NC(=O)c1sccc1S(=O)(=O)Nc1onc(C)c1Cl)OCO2,35.5 µM
15,COc1cccc(NCc2sccc2S(=O)(=O)Nc2onc(C)c2Br)c1,7.59 µM
16,Cc1noc(NS(=O)(=O)c2ccsc2C(=O)NCc2ccccc2)c1Br,97.7 µM
17,Cc1noc(NS(=O)(=O)c2ccsc2C(=O)Nc2cc3c(cc2CC#N)OCO3)c1Cl,25.7 µM
18,COc1ccc(NC(=O)c2sccc2S(=O)(=O)Nc2onc(C)c2Cl)c(OC)c1,51.9 µM
19,Cc1noc(NS(=O)(=O)c2ccsc2C(=O)Nc2ccc(-c3ccccc3)cc2)c1Br,8.71 µM
20,Cc1noc(NS(=O)(=O)c2ccsc2C(=O)Nc2ccccc2C(=O)O)c1Br,19.5 µM
21,Cc1noc(NS(=O)(=O)c2ccsc2C(=O)Nc2cccc(C(=O)O)c2)c1Br,117 µM
22,Cc1ccccc1NC(=O)c1sccc1S(=O)(=O)Nc1onc(C)c1Br,> 100 µM
23,Cc1noc(NS(=O)(=O)c2ccsc2C(=O)N(C)c2ccccc2)c1Br,> 100 µM
24,Cc1noc(NS(=O)(=O)c2ccsc2C(=O)Nc2cc3c(cc2OCCO)OCO3)c1Cl,14.4 µM
25,Cc1noc(NS(=O)(=O)c2ccsc2C(=O)Nc2cc3c(cc2CCCO)OCO3)c1Cl,9.08 µM
26,Cc1noc(NS(=O)(=O)c2ccsc2C(=O)Nc2cccc(O)c2)c1Br,67.5 µM
27,COc1ccc(NC(=O)c2sccc2S(=O)(=O)Nc2onc(C)c2Cl)c(C)c1,14 µM

# Other lines, results leading:
row,IC50,Compound
1,5.89 µM,CCC(C)c1ccc(NC(=O)c2sccc2S(=O)(=O)Nc2onc(C)c2Br)cc1 (stereo not drawn)
2,30.2 µM,COc1ccc(NC(=O)c2sccc2S(=O)(=O)Nc2onc(C)c2Br)cc1
3,9.12 µM,Cc1ccc(NC(=O)c2sccc2S(=O)(=O)Nc2onc(C)c2Br)cc1
4,6.92 µM,Cc1noc(NS(=O)(=O)c2ccsc2C(=O)Nc2ccc(C(C)(C)C)cc2)c1Br
5,44.7 µM,Cc1ccc(NC(=O)c2sccc2S(=O)(=O)Nc2onc(C)c2Cl)nc1
6,77.6 µM,Cc1noc(NS(=O)(=O)c2ccsc2C(=O)Nc2ccccc2)c1Br
7,67.6 µM,Cc1ccc(NC(=O)c2sccc2S(=O)(=O)Nc2onc(C)c2C)cc1
8,6.17 µM,CCCCc1ccc(NC(=O)c2sccc2S(=O)(=O)Nc2onc(C)c2Br)cc1
9,4.37 µM,Cc1noc(NS(=O)(=O)c2ccsc2C(=O)Nc2ccc(C(C)C)cc2)c1Br
10,7.41 µM,CCc1ccc(NC(=O)c2sccc2S(=O)(=O)Nc2onc(C)c2Br)cc1
11,8.24 µM,Cc1ccc(NC(=O)c2sccc2S(=O)(=O)Nc2onc(C)c2Cl)c(O)c1
12,67.4 µM,Cc1cccc(NC(=O)c2sccc2S(=O)(=O)Nc2onc(C)c2Br)c1

# Biological target: T2, Endothelin-1 receptor (Homo sapiens, UniProt P25101)
# T2 sequence (P25101 whole entry): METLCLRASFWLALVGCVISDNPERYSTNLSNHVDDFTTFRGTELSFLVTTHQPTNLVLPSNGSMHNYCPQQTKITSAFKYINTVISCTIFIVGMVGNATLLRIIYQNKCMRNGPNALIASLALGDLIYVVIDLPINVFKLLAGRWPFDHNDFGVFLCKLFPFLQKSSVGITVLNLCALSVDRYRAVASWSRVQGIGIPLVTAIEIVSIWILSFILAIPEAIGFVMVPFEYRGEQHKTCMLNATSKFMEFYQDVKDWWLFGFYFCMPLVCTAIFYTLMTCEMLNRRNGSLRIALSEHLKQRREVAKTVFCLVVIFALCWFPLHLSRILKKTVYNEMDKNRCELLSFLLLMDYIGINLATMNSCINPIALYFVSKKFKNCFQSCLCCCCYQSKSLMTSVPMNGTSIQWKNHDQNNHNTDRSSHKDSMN
# Test: In vitro inhibition of endothelin binding to human Endothelin A receptor using [125I]-labeled ET-1 competition assay
# Settings: not given
# Procedure, shortened: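 Membranes from confluent TE 671 cells (endogenous human ETA), DNase-treated, 3 mg/tube. Buffer 30 mM HEPES pH 7.4, 150 mM NaCl, 5 mM MgCl2, 0.05% bacitracin, final 0.25% DMSO. Tracer 4 pM [125I]ET-1, nonspecific binding with 100 nM ET-1. Incubated 16–18 h at 24 °C, centrifuged, bound radioactivity gamma-counted. Run in triplicate.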
row,Compound,IC50
1,Cc1noc(NS(=O)(=O)c2ccsc2C(=O)Nc2cc3c(cc2C#N)OCO3)c1Cl,0.0034 µM
2,Cc1noc(NS(=O)(=O)c2ccsc2C(=O)Nc2ccc3c(c2)OCO3)c1Br,0.019 µM
3,CC(=O)c1cc2c(cc1NC(=O)c1sccc1S(=O)(=O)Nc1onc(C)c1Cl)OCO2,0.01 µM
4,COc1cccc(NC(=O)c2sccc2S(=O)(=O)Nc2onc(C)c2Br)c1,0.085 µM
5,COc1ccccc1NC(=O)c1sccc1S(=O)(=O)Nc1onc(C)c1Br,0.132 µM
6,CC(=O)c1cc2c(cc1NC(=O)c1sccc1S(=O)(=O)Nc1onc(C)c1C)OCO2,0.031 µM
7,COC(=O)c1cc(OC)c(OC)cc1NC(=O)c1sccc1S(=O)(=O)Nc1onc(C)c1Cl,0.549 µM
8,COc1cc(NC(=O)c2sccc2S(=O)(=O)Nc2onc(C)c2Cl)c(C(=O)O)cc1OC,1.43 µM
9,CC(=O)OCCOc1cc2c(cc1NC(=O)c1sccc1S(=O)(=O)Nc1onc(C)c1Cl)OCO2,0.0061 µM
10,COc1cc(C#N)c(NC(=O)c2sccc2S(=O)(=O)Nc2onc(C)c2Cl)cc1OC,0.0039 µM
11,Cc1nnc(NC(=O)c2sccc2S(=O)(=O)Nc2onc(C)c2Cl)s1,1.29 µM
12,COc1cc(NC(=O)c2sccc2S(=O)(=O)Nc2onc(C)c2Cl)c(C(N)=O)cc1OC,0.0108 µM
13,Cc1noc(NS(=O)(=O)c2ccsc2C(=O)Nc2cc3c(cc2CC(=O)N(C)C)OCO3)c1Cl,0.0093 µM
14,COc1cccc(NCc2sccc2S(=O)(=O)Nc2onc(C)c2Br)c1,0.933 µM
15,Cc1noc(NS(=O)(=O)c2ccsc2C(=O)NCc2ccccc2)c1Br,0.229 µM
16,Cc1noc(NS(=O)(=O)c2ccsc2C(=O)Nc2cc3c(cc2CC#N)OCO3)c1Cl,0.0038 µM
17,COc1ccc(NC(=O)c2sccc2S(=O)(=O)Nc2onc(C)c2Cl)c(OC)c1,0.015 µM
18,Cc1noc(NS(=O)(=O)c2ccsc2C(=O)Nc2ccc(-c3ccccc3)cc2)c1Br,0.977 µM
19,Cc1noc(NS(=O)(=O)c2ccsc2C(=O)Nc2ccccc2C(=O)O)c1Br,0.214 µM
20,Cc1noc(NS(=O)(=O)c2ccsc2C(=O)Nc2ccc(O)nn2)c1Br,0.065 µM
21,Cc1ccccc1NC(=O)c1sccc1S(=O)(=O)Nc1onc(C)c1Br,0.027 µM
22,Cc1noc(NS(=O)(=O)c2ccsc2C(=O)N(C)c2ccccc2)c1Br,1.91 µM
23,Cc1noc(NS(=O)(=O)c2ccsc2C(=O)Nc2cc3c(cc2OCCO)OCO3)c1Cl,0.0051 µM
24,Cc1noc(NS(=O)(=O)c2ccsc2C(=O)Nc2cc3c(cc2CCCO)OCO3)c1Cl,0.006 µM
25,Cc1noc(NS(=O)(=O)c2ccsc2C(=O)Nc2cccc(O)c2)c1Br,0.146 µM
26,Cc1cc(NC(=O)c2sccc2S(=O)(=O)Nc2onc(C)c2Cl)no1,0.057 µM
27,COc1ccc(NC(=O)c2sccc2S(=O)(=O)Nc2onc(C)c2Cl)c(C)c1,0.0026 µM

# Continued, values first:
row,IC50,Compound
1,0.015 µM,Cc1ccc(NC(=O)c2sccc2S(=O)(=O)Nc2onc(C)c2Cl)cc1
2,0.054 µM,CCC(C)c1ccc(NC(=O)c2sccc2S(=O)(=O)Nc2onc(C)c2Br)cc1 (stereo not drawn)
3,0.024 µM,COc1ccc(NC(=O)c2sccc2S(=O)(=O)Nc2onc(C)c2Br)cc1
4,0.012 µM,Cc1ccc(NC(=O)c2sccc2S(=O)(=O)Nc2onc(C)c2Br)cc1
5,0.047 µM,Cc1noc(NS(=O)(=O)c2ccsc2C(=O)Nc2ccc(C(C)(C)C)cc2)c1Br
6,0.013 µM,Cc1ccc(NC(=O)c2sccc2S(=O)(=O)Nc2onc(C)c2Cl)nc1
7,0.166 µM,Cc1noc(NS(=O)(=O)c2ccsc2C(=O)Nc2ccccc2)c1Br
8,0.032 µM,Cc1ccc(NC(=O)c2sccc2S(=O)(=O)Nc2onc(C)c2C)cc1
9,0.2 µM,CCCCc1ccc(NC(=O)c2sccc2S(=O)(=O)Nc2onc(C)c2Br)cc1
10,0.02 µM,Cc1noc(NS(=O)(=O)c2ccsc2C(=O)Nc2ccc(C(C)C)cc2)c1Br
11,0.017 µM,CCc1ccc(NC(=O)c2sccc2S(=O)(=O)Nc2onc(C)c2Br)cc1
12,0.0066 µM,Cc1ccc(NC(=O)c2sccc2S(=O)(=O)Nc2onc(C)c2Cl)c(O)c1
13,0.104 µM,Cc1cccc(NC(=O)c2sccc2S(=O)(=O)Nc2onc(C)c2Br)c1

# Tested on: Rattus norvegicus
# Test: % inhibition of ET-1 induced pressor response in conscious rats 30 min after intravenous administration of 15 mg/kg of the compound
# Type: functional
# Settings: 0.5 h
# Procedure, shortened: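 Conscious rats rested 60 min in a restrainer. Autonomic blockade by iv atropine methyl nitrate (3 mg/kg) plus propranolol (2 mg/kg). Vehicle was 1 M Tris base or sodium bicarbonate. Control iv bolus ET-1 challenge ([…]), antagonist iv bolus once MAP returned to baseline, second ET-1 challenge 30 min later. Inhibition = 100 × (control − antagonist max pressor response)/control max pressor response.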
row,Compound,inhibition in vivo at 15 mg/kg
1,Cc1noc(NS(=O)(=O)c2ccsc2C(=O)Nc2cc3c(cc2C#N)OCO3)c1Cl,20%
2,CC(=O)c1cc2c(cc1NC(=O)c1sccc1S(=O)(=O)Nc1onc(C)c1Cl)OCO2,18%

# Tested on: not listed separately
# Test: Compound at dose 60 mg/kg was administered to rats and Serum half life was determined
# Type: ADME, organism-based
# Design: dose 60 mg/kg
# Settings: rat
row,half-life,Compound
1,2.5 h,Cc1noc(NS(=O)(=O)c2ccsc2C(=O)Nc2cc3c(cc2C#N)OCO3)c1Cl
